For orientation: MIC means the lowest concentration found to suppress growth.

Holding throughout (assay type): functional
Assay [1] deals with Trichophyton mentagrophytes. The assay is described as follows: Antifungal activity against Trichophyton mentagrophytes after 16 to 18 hrs by serial dilution method. Conditions: for MIC: Trichophyton mentagrophytes.
A further assay relates to Escherichia coli. The assay is described as follows: Antibacterial activity against Escherichia coli after 16 to 18 hrs by serial dilution method. Conditions: for MIC: Escherichia coli. The gist of the method: (§1)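 The test compound was dissolved in DMF and serially diluted. A standard drop of the prepared microbial culture was added to each dilution, and tubes were incubated at 37 °C for 16–18 h. MIC was taken as the highest dilution that stayed clear with no visible turbidity.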

Another assay has as its system Aspergillus fumigatus. Briefly: Antifungal activity against Aspergillus fumigatus after 16 to 18 hrs by serial dilution method. Conditions: for MIC: Aspergillus fumigatus.
In another assay the test system is Talaromyces marneffei. Briefly: Antifungal activity against Penicillium marneffei after 16 to 18 hrs by serial dilution method. Conditions: for MIC: Talaromyces marneffei. The gist of the method: as §1
Another assay relates to Pseudomonas aeruginosa. Briefly: Antibacterial activity against Pseudomonas aeruginosa after 16 to 18 hrs by serial dilution method. Conditions: for MIC: Pseudomonas aeruginosa. The procedure, abridged:
as §1

For a further assay, the system named is Aspergillus flavus. Briefly: Antifungal activity against Aspergillus flavus after 16 to 18 hrs by serial dilution method. Conditions: for MIC: Aspergillus flavus. The procedure, abridged: as §1
The subject of a further assay is Klebsiella pneumoniae. The assay is described as follows: Antibacterial activity against Klebsiella pneumoniae after 16 to 18 hrs by serial dilution method. Conditions: for MIC: Klebsiella pneumoniae.
For the next assay, the system named is Staphylococcus aureus. Briefly: Antibacterial activity against Staphylococcus aureus after 16 to 18 hrs by serial dilution method. Conditions: for MIC: Staphylococcus aureus. The procedure, abridged: as §1

Molecules are shown by their SMILES. Converted amounts (≈) assume the structure as drawn.

As to `Cc1cccc(OCc2ccccc2-c2nn(CNc3ccc(Cl)cc3C(=O)C(F)(F)F)c(=S)o2)c1`, the “inhibition zone (IZ)” value (in assay [1]; with Escherichia coli; with Aspergillus fumigatus; in the assay on Talaromyces marneffei; in the assay on Pseudomonas aeruginosa; in the assay on Aspergillus flavus) was below 10 mm throughout. For the same compound, the “inhibition zone (IZ)” value in the assay on Klebsiella pneumoniae and in the assay on Staphylococcus aureus was below 10 mm throughout. Moreover, the MIC (in assay [1]; in the assay with Escherichia coli; with Aspergillus fumigatus; against Talaromyces marneffei; in the assay on Pseudomonas aeruginosa; with Aspergillus flavus) was 25 µg/mL (≈ 46.8 µM) throughout. Also, the MIC in the assay with Klebsiella pneumoniae and in the assay with Staphylococcus aureus was 25 µg/mL (≈ 46.8 µM) in each case.
On to `Fc1ccccc1-c1nnc(-c2ccccc2COc2ccc(Cl)cc2)o1`, for which the “inhibition zone (IZ)” value (in assay [1]; in the assay with Escherichia coli; with Aspergillus fumigatus; with Talaromyces marneffei; in the assay with Pseudomonas aeruginosa; in the assay on Aspergillus flavus) was 16 mm in each case. Moreover, the “inhibition zone (IZ)” value with Klebsiella pneumoniae and with Staphylococcus aureus was 16 mm throughout. In addition, the MIC (in assay [1]; with Escherichia coli; with Aspergillus fumigatus; with Talaromyces marneffei; in the assay on Pseudomonas aeruginosa; against Aspergillus flavus) was 6.25 µg/mL (≈ 16.4 µM) throughout. The MIC against Klebsiella pneumoniae and in the assay with Staphylococcus aureus was 6.25 µg/mL (≈ 16.4 µM) throughout.
`Cc1ccccc1OCc1ccccc1-c1nnc(SCc2ccc(Cl)cc2)o1`: the “inhibition zone (IZ)” value (in assay [1]; with Escherichia coli; with Aspergillus fumigatus; with Talaromyces marneffei; with Pseudomonas aeruginosa; in the assay with Aspergillus flavus) was 11 mm in each case. In addition, the “inhibition zone (IZ)” value in the assay on Klebsiella pneumoniae and in the assay with Staphylococcus aureus was 11 mm in each case. Moreover, the MIC (in assay [1]; in the assay with Escherichia coli; with Aspergillus fumigatus; against Talaromyces marneffei; in the assay on Pseudomonas aeruginosa; in the assay on Aspergillus flavus) was 12.5 µg/mL (≈ 29.6 µM) throughout. Also, the MIC against Klebsiella pneumoniae and in the assay with Staphylococcus aureus was 12.5 µg/mL (≈ 29.6 µM) throughout.
Take `Clc1ccc(OCc2ccccc2-c2nnc(SCc3ccccc3)o2)cc1`: the “inhibition zone (IZ)” value (in assay [1]; with Escherichia coli; with Aspergillus fumigatus; with Talaromyces marneffei; with Pseudomonas aeruginosa; in the assay on Aspergillus flavus) was below 10 mm throughout. Besides, the “inhibition zone (IZ)” value with Klebsiella pneumoniae and in the assay with Staphylococcus aureus was below 10 mm throughout. Further, the MIC (in assay [1]; in the assay with Escherichia coli; in the assay on Aspergillus fumigatus; in the assay with Talaromyces marneffei; in the assay with Pseudomonas aeruginosa; in the assay on Aspergillus flavus) was 25 µg/mL (≈ 61.1 µM) in each case. The MIC with Klebsiella pneumoniae and against Staphylococcus aureus was 25 µg/mL (≈ 61.1 µM) throughout.
Regarding `Cc1ccc(OCc2ccccc2-c2nnc(SCc3cccc(C)c3)o2)cc1`, the “inhibition zone (IZ)” value (in assay [1]; with Escherichia coli; with Aspergillus fumigatus; with Talaromyces marneffei; in the assay with Pseudomonas aeruginosa; with Aspergillus flavus) was 11 mm throughout. Besides, the “inhibition zone (IZ)” value in the assay on Klebsiella pneumoniae and with Staphylococcus aureus was 11 mm throughout. Besides, the MIC (in assay [1]; against Escherichia coli; in the assay on Aspergillus fumigatus; against Talaromyces marneffei; against Pseudomonas aeruginosa; with Aspergillus flavus) was 12.5 µg/mL (≈ 31.1 µM) in each case. Moreover, the MIC against Klebsiella pneumoniae and with Staphylococcus aureus was 12.5 µg/mL (≈ 31.1 µM) each time.
Take `COc1cc(-c2nnc(-c3ccccc3COc3ccccc3C)o2)cc(OC)c1OC`: the “inhibition zone (IZ)” value (in assay [1]; with Escherichia coli; with Aspergillus fumigatus; with Talaromyces marneffei; in the assay on Pseudomonas aeruginosa; in the assay on Aspergillus flavus) was 16 mm each time. Also, the “inhibition zone (IZ)” value in the assay on Klebsiella pneumoniae and in the assay with Staphylococcus aureus was 16 mm in each case. In addition, the MIC (in assay [1]; in the assay on Escherichia coli; against Aspergillus fumigatus; against Talaromyces marneffei; against Pseudomonas aeruginosa; against Aspergillus flavus) was 6.25 µg/mL (≈ 14.5 µM) each time. The minimum inhibitory concentration (MIC) in the assay on Klebsiella pneumoniae and with Staphylococcus aureus was 6.25 µg/mL (≈ 14.5 µM) in each case.
With `Cc1cccc(OCc2ccccc2-c2nnc(-c3ccccc3F)o2)c1`, the “inhibition zone (IZ)” value in assay [1] came out at 16 mm; with Escherichia coli it was 16 mm; in the assay on Aspergillus fumigatus, 11 mm; with Talaromyces marneffei, 16 mm; with Pseudomonas aeruginosa it was 16 mm; in the assay on Aspergillus flavus, 11 mm. Further, the “inhibition zone (IZ)” value with Klebsiella pneumoniae and in the assay with Staphylococcus aureus was 16 mm throughout. In addition, the minimum inhibitory concentration (MIC) in assay [1] is 6.25 µg/mL (≈ 17.3 µM); in the assay on Escherichia coli it was 6.25 µg/mL (≈ 17.3 µM); in the assay with Aspergillus fumigatus it was 12.5 µg/mL (≈ 34.7 µM); with Talaromyces marneffei, 6.25 µg/mL (≈ 17.3 µM); against Pseudomonas aeruginosa, 6.25 µg/mL (≈ 17.3 µM); against Aspergillus flavus it was 12.5 µg/mL (≈ 34.7 µM). The MIC with Klebsiella pneumoniae and in the assay on Staphylococcus aureus was 6.25 µg/mL (≈ 17.3 µM) throughout.
In the case of `Cc1cccc(OCc2ccccc2-c2nnc(-c3ccc(Cl)cc3)o2)c1`, the “inhibition zone (IZ)” value (in assay [1]; in the assay with Escherichia coli; in the assay with Aspergillus fumigatus; in the assay on Talaromyces marneffei; in the assay with Pseudomonas aeruginosa; with Aspergillus flavus) was below 10 mm throughout. For the same compound, the “inhibition zone (IZ)” value in the assay with Klebsiella pneumoniae and in the assay on Staphylococcus aureus was below 10 mm each time. Also, the MIC (in assay [1]; in the assay on Escherichia coli; against Aspergillus fumigatus; in the assay with Talaromyces marneffei; against Pseudomonas aeruginosa; with Aspergillus flavus) was 25 µg/mL (≈ 66.3 µM) throughout. The minimal inhibitory concentration (MIC) in the assay on Klebsiella pneumoniae and in the assay on Staphylococcus aureus was 25 µg/mL (≈ 66.3 µM) throughout.
On to `Cc1ccc(OCc2ccccc2-c2nnc(-c3ccccc3)o2)cc1`, for which the “inhibition zone (IZ)” value (in assay [1]; in the assay on Escherichia coli; with Aspergillus fumigatus; with Talaromyces marneffei; in the assay with Pseudomonas aeruginosa; with Aspergillus flavus) was below 10 mm throughout. In addition, the “inhibition zone (IZ)” value with Klebsiella pneumoniae and with Staphylococcus aureus was below 10 mm throughout. In addition, the minimal inhibitory concentration (MIC) (in assay [1]; in the assay on Escherichia coli; against Aspergillus fumigatus; in the assay on Talaromyces marneffei; with Pseudomonas aeruginosa; against Aspergillus flavus) was 25 µg/mL (≈ 73 µM) throughout. Also, the MIC against Klebsiella pneumoniae and in the assay with Staphylococcus aureus was 25 µg/mL (≈ 73 µM) throughout.
With `Cc1cccc(OCc2ccccc2-c2nnc(SCc3ccc(Cl)cc3)o2)c1`, the “inhibition zone (IZ)” value (in assay [1]; in the assay with Escherichia coli; in the assay with Aspergillus fumigatus; in the assay with Talaromyces marneffei; in the assay on Pseudomonas aeruginosa; in the assay on Aspergillus flavus) was 11 mm in each case. Besides, the “inhibition zone (IZ)” value with Klebsiella pneumoniae and in the assay with Staphylococcus aureus was 11 mm each time. For the same compound, the MIC (in assay [1]; in the assay with Escherichia coli; with Aspergillus fumigatus; in the assay with Talaromyces marneffei; against Pseudomonas aeruginosa; against Aspergillus flavus) was 12.5 µg/mL (≈ 29.6 µM) throughout. Further, the MIC with Klebsiella pneumoniae and against Staphylococcus aureus was 12.5 µg/mL (≈ 29.6 µM) in each case.
With `Clc1ccc(OCc2ccccc2-c2nnc(SCc3ccc(Cl)cc3Cl)o2)cc1`, the “inhibition zone (IZ)” value (in assay [1]; in the assay on Escherichia coli; in the assay with Aspergillus fumigatus; in the assay with Talaromyces marneffei; with Pseudomonas aeruginosa; with Aspergillus flavus) was 16 mm in each case. The “inhibition zone (IZ)” value in the assay with Klebsiella pneumoniae and with Staphylococcus aureus was 16 mm throughout. Besides, the MIC (in assay [1]; in the assay on Escherichia coli; in the assay on Aspergillus fumigatus; in the assay with Talaromyces marneffei; in the assay on Pseudomonas aeruginosa; against Aspergillus flavus) was 6.25 µg/mL (≈ 13.1 µM) each time. Moreover, the MIC against Klebsiella pneumoniae and in the assay with Staphylococcus aureus was 6.25 µg/mL (≈ 13.1 µM) each time.
On to `Clc1ccc(OCc2ccccc2-c2nnc(-c3ccccc3)o2)cc1`, for which the “inhibition zone (IZ)” value (in assay [1]; in the assay with Escherichia coli; in the assay on Aspergillus fumigatus; with Talaromyces marneffei; in the assay with Pseudomonas aeruginosa; with Aspergillus flavus) was below 10 mm throughout. The “inhibition zone (IZ)” value in the assay with Klebsiella pneumoniae and with Staphylococcus aureus was below 10 mm in each case. Also, the MIC (in assay [1]; in the assay with Escherichia coli; against Aspergillus fumigatus; against Talaromyces marneffei; in the assay on Pseudomonas aeruginosa; in the assay with Aspergillus flavus) was 25 µg/mL (≈ 68.9 µM) throughout. In addition, the MIC with Klebsiella pneumoniae and against Staphylococcus aureus was 25 µg/mL (≈ 68.9 µM) each time.
